This passage reports IC50 results from ChEMBL document CHEMBL2375324 (Bioorg Med Chem, 2013).

In one experiment the target is Bcr/Abl fusion protein (Homo sapiens, UniProt P00519). Nature of the experiment: Inhibition of Bcr-Abl kinase (unknown origin) after 30 mins by HTRF assay. It is filed as protein assay.
For another experiment, the system named is K562. Nature of the experiment: Antiproliferative activity against human K562 cells after 48 hrs by MTT assay. It is filed as functional, cell-based. The note with it: K562, 48 h. The method, boiled down:
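Exponentially growing K562 cells were seeded at 1 × 10⁴ cells/well and preincubated 24 h at 37 °C. They were then exposed to the compounds at various concentrations for 48 h. MTT (5 mg/mL solution) was added for 4 h at 37 °C, the supernatant was removed, and formazan was dissolved in DMSO. Absorbance was read at 490 nm, and IC₅₀ is reported in µM.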

pIC50: −log10 of the molar value.

Chain of Bcr/Abl fusion protein (P00519 whole entry, the tested form may be a part): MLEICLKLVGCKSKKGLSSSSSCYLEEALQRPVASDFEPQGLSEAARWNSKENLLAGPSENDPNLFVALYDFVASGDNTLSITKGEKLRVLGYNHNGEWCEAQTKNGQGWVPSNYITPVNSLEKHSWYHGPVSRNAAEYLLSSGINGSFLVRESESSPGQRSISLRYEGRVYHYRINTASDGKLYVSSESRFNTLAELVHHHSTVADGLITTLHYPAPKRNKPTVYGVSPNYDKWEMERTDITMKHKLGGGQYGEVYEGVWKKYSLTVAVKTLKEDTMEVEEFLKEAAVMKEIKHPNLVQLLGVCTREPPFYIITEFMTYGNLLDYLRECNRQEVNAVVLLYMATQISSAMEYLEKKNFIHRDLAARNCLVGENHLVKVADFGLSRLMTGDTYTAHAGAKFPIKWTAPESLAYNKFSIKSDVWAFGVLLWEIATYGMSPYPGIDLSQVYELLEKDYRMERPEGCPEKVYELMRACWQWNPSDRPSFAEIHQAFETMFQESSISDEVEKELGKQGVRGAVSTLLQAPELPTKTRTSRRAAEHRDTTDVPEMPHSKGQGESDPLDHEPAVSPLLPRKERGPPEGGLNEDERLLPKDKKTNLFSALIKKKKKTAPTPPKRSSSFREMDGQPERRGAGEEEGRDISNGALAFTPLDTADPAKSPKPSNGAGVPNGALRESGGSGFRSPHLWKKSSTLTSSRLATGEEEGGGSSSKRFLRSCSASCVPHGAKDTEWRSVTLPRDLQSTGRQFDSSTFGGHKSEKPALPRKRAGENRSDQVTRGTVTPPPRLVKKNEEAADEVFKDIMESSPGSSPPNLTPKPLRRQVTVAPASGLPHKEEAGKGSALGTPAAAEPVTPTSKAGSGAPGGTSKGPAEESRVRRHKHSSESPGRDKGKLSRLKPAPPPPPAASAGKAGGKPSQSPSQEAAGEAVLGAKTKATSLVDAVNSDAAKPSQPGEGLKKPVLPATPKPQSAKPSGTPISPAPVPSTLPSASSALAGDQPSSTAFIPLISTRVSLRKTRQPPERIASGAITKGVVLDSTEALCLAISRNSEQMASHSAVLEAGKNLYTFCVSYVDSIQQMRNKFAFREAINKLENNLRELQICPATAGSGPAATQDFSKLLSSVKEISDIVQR
Chain of Bcr/Abl fusion protein (P11274 whole entry, further chain, the tested form may be a part): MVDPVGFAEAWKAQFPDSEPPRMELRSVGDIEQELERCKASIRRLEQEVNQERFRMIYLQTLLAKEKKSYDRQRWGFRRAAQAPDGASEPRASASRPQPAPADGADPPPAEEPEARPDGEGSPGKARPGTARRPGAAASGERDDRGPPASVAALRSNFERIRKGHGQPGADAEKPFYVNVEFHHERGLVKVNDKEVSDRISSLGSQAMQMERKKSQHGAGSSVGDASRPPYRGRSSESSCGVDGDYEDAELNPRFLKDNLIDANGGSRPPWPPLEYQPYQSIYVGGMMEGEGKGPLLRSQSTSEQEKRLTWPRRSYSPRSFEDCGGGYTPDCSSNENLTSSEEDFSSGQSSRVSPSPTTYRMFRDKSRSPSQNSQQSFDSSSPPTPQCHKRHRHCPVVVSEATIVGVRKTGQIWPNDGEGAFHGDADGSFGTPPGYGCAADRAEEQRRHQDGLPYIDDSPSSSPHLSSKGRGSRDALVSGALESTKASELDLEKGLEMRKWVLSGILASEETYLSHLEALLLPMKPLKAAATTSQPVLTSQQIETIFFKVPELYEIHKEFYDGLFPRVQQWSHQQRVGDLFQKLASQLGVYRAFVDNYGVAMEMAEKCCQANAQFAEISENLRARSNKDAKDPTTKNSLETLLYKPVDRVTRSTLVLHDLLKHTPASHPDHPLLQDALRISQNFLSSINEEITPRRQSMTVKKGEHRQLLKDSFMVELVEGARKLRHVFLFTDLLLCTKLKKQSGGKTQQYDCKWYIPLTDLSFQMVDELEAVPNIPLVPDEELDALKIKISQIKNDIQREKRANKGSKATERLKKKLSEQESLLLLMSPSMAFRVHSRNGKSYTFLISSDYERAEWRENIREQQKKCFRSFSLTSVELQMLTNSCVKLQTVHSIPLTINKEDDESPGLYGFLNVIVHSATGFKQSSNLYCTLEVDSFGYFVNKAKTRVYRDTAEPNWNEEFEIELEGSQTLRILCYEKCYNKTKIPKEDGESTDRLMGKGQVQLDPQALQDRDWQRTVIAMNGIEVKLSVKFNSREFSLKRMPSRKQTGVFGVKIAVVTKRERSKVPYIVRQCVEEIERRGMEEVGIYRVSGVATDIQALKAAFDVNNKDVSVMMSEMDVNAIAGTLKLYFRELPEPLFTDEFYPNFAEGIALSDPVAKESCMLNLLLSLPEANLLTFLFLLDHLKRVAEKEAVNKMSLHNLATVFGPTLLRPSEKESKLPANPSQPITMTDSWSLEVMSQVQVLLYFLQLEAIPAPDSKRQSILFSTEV

The pIC50 is −log10 of the IC50, conventionally taken in molar units. The low end stands for a high IC50, the high end for a low IC50. In the case of `COc1ccc(C(=O)Nc2ccc(F)c(Cl)c2)cc1Nc1nccc(-c2cccnc2)n1`, at Bcr/Abl fusion protein, the pIC50 is 8.33.

For `COc1ccc(C(=O)Nc2cccc(C(F)(F)F)c2)cc1Nc1nccc(-c2cccnc2)n1`, the pIC50 on Bcr/Abl fusion protein was 5.38.

`COc1ccc(C(=O)Nc2ccc(Br)cc2)cc1Nc1nccc(-c2cccnc2)n1` showed a pIC50 on Bcr/Abl fusion protein of 8.32.

Consider `COc1ccc(C(=O)Nc2cccc(F)c2)cc1Nc1nccc(-c2cccnc2)n1`, for which the pIC50 at Bcr/Abl fusion protein was 8.49. This pIC50 and that of the compound before are within 0.2 log units of each other.

As for `COc1ccc(C(=O)Nc2cc(C(F)(F)F)cc(C(F)(F)F)c2)cc1Nc1nccc(-c2cccnc2)n1`, the negative-log IC50 (pIC50) with K562 is 5.32.

As to `COc1ccc(C(=O)Nc2cc(Br)cc(C(F)(F)F)c2)cc1Nc1nccc(-c2cccnc2)n1`, the pIC50 in the experiment with K562 was 3.67.

Take `COc1ccc(C(=O)Nc2cccc(Cl)c2)cc1Nc1nccc(-c2cccnc2)n1`: the pIC50 in the experiment on K562 is 3.62; on Bcr/Abl fusion protein, 7.46.

The compound `COc1ccc(C(=O)Nc2cccc(C(C)=O)c2)cc1Nc1nccc(-c2cccnc2)n1` had a pIC50 in the experiment with K562 of 3.62.

For `COc1cccc(NC(=O)c2ccc(OC)c(Nc3nccc(-c4cccnc4)n3)c2)c1`, the negative-log IC50 (pIC50) in the experiment on K562 was 4.03. Against the preceding compound, the pIC50 is 0.41 log units higher.

As for `COc1ccc(C(=O)Nc2ccncc2)cc1Nc1nccc(-c2cccnc2)n1`, the results for the pIC50 with K562 and at Bcr/Abl fusion protein were 4.02 and 5.56, respectively.

Turning to `COc1ccc(C(=O)Nc2ncccn2)cc1Nc1nccc(-c2cccnc2)n1`, at Bcr/Abl fusion protein, the negative logarithm of the IC50 (pIC50) was 8.42.

On Bcr/Abl fusion protein, `COc1ccc(C(=O)Nc2nccs2)cc1Nc1nccc(-c2cccnc2)n1` showed a pIC50 of 6.53.

On to `COc1ccc(C(=O)Nc2ccc(OCCCN(C)C)cc2)cc1Nc1nccc(-c2cccnc2)n1`, for which the negative logarithm of the IC50 (pIC50) is 4.41 with K562 and 9.28 at Bcr/Abl fusion protein.

Regarding `COc1ccc(C(=O)Nc2ccc(OCCN(C)C)cc2)cc1Nc1nccc(-c2cccnc2)n1`, the pIC50 against Bcr/Abl fusion protein is 8.63.

For the compound `CCN(CC)CCOc1ccc(NC(=O)c2ccc(OC)c(Nc3nccc(-c4cccnc4)n3)c2)cc1`, the pIC50 at Bcr/Abl fusion protein was 8.83.

Regarding `COc1ccc(C(=O)Nc2ccc(OCCN3CCCC3)cc2)cc1Nc1nccc(-c2cccnc2)n1`, the pIC50 was 4.41 in the experiment with K562 and 6.46 against Bcr/Abl fusion protein.

Consider `COc1ccc(C(=O)Nc2ccc(OCCN3CCCCC3)cc2)cc1Nc1nccc(-c2cccnc2)n1`, for which the negative-log IC50 (pIC50) was 5.29 in the experiment on K562 and 5.95 against Bcr/Abl fusion protein.

`COc1ccc(C(=O)Nc2ccc(OCCN3CCOCC3)cc2)cc1Nc1nccc(-c2cccnc2)n1` showed a pIC50 at Bcr/Abl fusion protein of 7.20.

For `COc1ccc(C(=O)Nc2ccc(OCCCN3CCOCC3)cc2)cc1Nc1nccc(-c2cccnc2)n1`, the pIC50 on Bcr/Abl fusion protein is 8.20.

In turn, `Cc1cn(-c2cc(NC(=O)c3ccc(C)c(Nc4nccc(-c5cccnc5)n4)c3)cc(C(F)(F)F)c2)cn1` [NILOTINIB] had a pIC50 with K562 of 4.05.
